Key:
[1] = Ability to kill 50% of the animals after 24h, when administered perorally; format: ADME, organism-based; details: mouse, in vivo, po
Mus musculus [2] = experiment: Antagonism of tetrabenazine-induced ptosis in mice was evaluated after oral administration; format: functional
Outline: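 Mice dosed orally at various doses (highest 30 mg/kg) 30 min before tetrabenazine 40 mg/kg ip. Blepharoptosis scored 0–2 thirty minutes after tetrabenazine. Group score sums expressed as percentage.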

Mus musculus [3] = experiment: Potentiation of 5-hydroxytryptophan-induced head twitch in mice after oral administration; format: functional
Mus musculus [4] = experiment: Ability to kill 50% of the animals (administered orally), after sublethal dose of yohimbine (25 mg/Kg) when given subcutaneously.; format: functional
Mus musculus [5] = organism: Mus musculus; experiment: Percent increase of the diameter of the test pupil (% mydriasis) in comparison with that of the control pupil.; format: functional
Outline: (§1)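 One drop (0.1 mL) of a 1% aqueous solution instilled into the left eye of 10 mice; right eye as untreated control. Both pupil diameters measured by ocular micrometer; mean mydriasis given as percent increase of test pupil diameter over control pupil.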

Mus musculus [6] = organism: Mus musculus; experiment: % increase of the diameter of the test pupil (% mydriasis) in comparison with that of the control pupil.; format: functional, organism-based; outline: as §1
Mus musculus [7] = experiment: Compound was tested for its ability to kill 50% of the animals after 24h, when administered perorally; format: functional; details: po

Row | SMILES | LD50 at 24 h [1] [mg/kg] | ED50 (Mus musculus [2]) [mg/kg] | ED50 (Mus musculus [3]) [mg/kg] | ED50 (Mus musculus [4]) [mg/kg] | Mydriasis (Mus musculus [5]) [%] | Mydriasis (Mus musculus [6]) | LD50 (Mus musculus [7]) [mg/kg]
1 | CN(C)CCCN1c2ccccc2CCc2ccc(Cl)cc21 [CLOMIPRAMINE] | 556 | 9 | 37 | 5 | 38 |  | 
2 | CCNC(=O)[C@@]1(c2ccccc2)CC1CN.O=C(O)C(=O)O (stereo not given in full) | 316 | > 30 | > 100 | 19 |  | Not significant | 
3 | CCOC(=O)[C@@]1(c2ccccc2)CC1CNC.Cl (stereo not given in full) | 562 |  |  | 30 | 62 |  | 
4 | CCOC(=O)[C@@]1(c2ccc(F)cc2)CC1CN(C)C.Cl (stereo not given in full) | 562 | 8 |  | 12 | 76 |  | 
5 | CCOC(=O)[C@@]1(c2ccc(OC)cc2)CC1CN(C)C.Cl (stereo not given in full) | 562 |  |  | > 30 | 38 |  | 
6 | Cc1ccc([C@]2(C(=O)OC(C)C)CC2CN)cc1.Cl (stereo not given in full) | 1000 | 17 | 100 | 30 |  | Not significant | 
7 | CCCCN(CCCC)C(=O)[C@@]1(c2ccccc2)CC1CN.O=C(O)C(=O)O (stereo not given in full) | 562 | > 30 | > 100 | > 100 |  | Not significant | 
8 | CN(C)CCCN1c2ccccc2CCc2ccccc21 [IMIPRAMINE] |  | 5 | 60 | 7 | 61 |  | 
9 | CCCCN(C)CC1C[C@@]1(C(=O)OCC)c1ccccc1.Cl (stereo not given in full) | 255 |  |  | 27 | 61 |  | 
10 | CCOC(=O)[C@@]1(c2ccccc2)CC1CN(CCO)CCO.O=C(O)/C=C\C(=O)O (stereo not given in full) | > 1000 |  |  | > 100 |  | Not significant | 
11 | CCOC(=O)[C@@]1(c2ccccc2)CC1CN.Cl (stereo not given in full) | 316 | 30 | 73 | 100 | 33 |  | 
12 | CCN(CC)C(=O)[C@@]1(c2ccccc2)CC1CNC.O=C(O)C(=O)O (stereo not given in full) | 316 | 13 | > 100 | 4 |  | Not significant | 
13 | CCOC(=O)[C@@]1(c2ccc(Cl)cc2)CC1CN(C)C.Cl (stereo not given in full) | 422 | 6 | 35 | 2 | 24 |  | 
14 | Cl.NCC1C[C@@]1(C(=O)O)c1ccccc1 (stereo not given in full) | > 1000 | > 30 | > 100 | > 100 |  | Not significant | 
15 | CCOC(=O)[C@@]1(c2ccccc2)CC1CN(C(C)C)C(C)C.O=C(O)/C=C\C(=O)O (stereo not given in full) | 750 |  |  | 70 | 49 |  | 
16 | CC(C)OC(=O)[C@@]1(c2ccccc2)CC1CN.Cl (stereo not given in full) | 100 |  | 54 | 18 | 20 |  | 
17 | CCCOC(=O)[C@@]1(c2ccccc2)CC1CN(C)C.O=C(O)/C=C/C(=O)O (stereo not given in full) | 562 | 30 | > 100 | 25 | 55 |  | 
18 | CCN(CC)C(=O)[C@]1(c2cccc(Cl)c2)CC1CN.Cl (stereo not given in full) | 100 | 0.9 | > 10 | 3 |  | Not significant | 

Row | SMILES | LD50 at 24 h [1] [mg/kg] | ED50 (Mus musculus [2]) [mg/kg] | ED50 (Mus musculus [3]) [mg/kg] | ED50 (Mus musculus [4]) [mg/kg] | Mydriasis (Mus musculus [5]) [%] | Mydriasis (Mus musculus [6]) | LD50 (Mus musculus [7]) [mg/kg]
19 | CCOC(=O)[C@@]1(c2ccccc2)CC1CN(C)CCO.O=C(O)/C=C/C(=O)O (stereo not given in full) | > 1000 |  |  | 56 | 23 |  | 
20 | CCOC(=O)[C@@]1(c2ccccc2)CC1CN(C)C.Cl (stereo not given in full) | > 1000 | 1.4 |  | 10 | 40 |  | 
21 | CCCN(CCC)C(=O)[C@@]1(c2ccccc2)CC1CN.O=C(O)C(=O)O (stereo not given in full) | 100 | 5.5 |  | 9 | 27 |  | 
22 | CCOC(=O)[C@@]1(c2ccccc2)CC1CN(C)CCc1ccccc1.Cl (stereo not given in full) | 1000 | > 30 | > 30 | 15 | 30 |  | 
23 | CCOC(=O)[C@@]1(c2ccccc2)CC1CN1CCCC1.Cl (stereo not given in full) | 562 |  |  | > 100 | 53 |  | 
24 | CC(C)OC(=O)[C@@]1(c2ccccc2)CC1CN(C)C.Cl (stereo not given in full) | 422 | 7 |  | 18 | 73 |  | 
25 | CCN(CC)C(=O)[C@]1(c2ccccc2)C[C@H]1CN.Cl | 237 | 0.5 | > 100 | 0.5 |  | Not significant | 
26 | CCN(CC)C(=O)[C@]1(c2ccc(Cl)cc2)CC1CN.Cl (stereo not given in full) | 422 | 9 | > 100 | 3 | 11 |  | 
27 | CNCCCN1c2ccccc2CCc2ccccc21 [DESIPRAMINE] | 572 | 3 | > 100 | 2 | 46 |  | 
28 | CC(C)N(C(=O)[C@@]1(c2ccccc2)CC1CN)C(C)C.Cl (stereo not given in full) | 100 | 30 | > 30 | 15 |  | Not significant | 
29 | C=CCOC(=O)[C@@]1(c2ccccc2)CC1CN(C)C.O=C(O)/C=C/C(=O)O (stereo not given in full) | 1000 |  |  | 16 | 44 |  | 
30 | CCCCCCN(CCCCCC)C(=O)[C@@]1(c2ccccc2)CC1CN.O=C(O)C(=O)O (stereo not given in full) |  | > 30 | > 1000 | > 100 |  | Not significant | > 1000
31 | CCN(CC)C(=O)[C@]1(c2ccc(F)cc2)CC1CN.Cl (stereo not given in full) | 422 | 10 | 50 | 5 |  | Not significant | 
32 | NCC1C[C@@]1(C(=O)N1CCCC1)c1ccccc1.O=C(O)C(=O)O (stereo not given in full) | 562 | 20 | > 100 | 48 | 12 |  | 
33 | CCOC(=O)[C@@]1(c2ccccc2)CC1CNCc1ccccc1.Cl (stereo not given in full) | 316 |  |  | > 30 | 16 |  | 
34 | COC(=O)[C@@]1(c2ccccc2)CC1CN(C)C.Cl (stereo not given in full) | 750 | 30 |  | 29 | 60 |  | 
35 | CCN(CC)C(=O)[C@]1(c2ccccc2)C[C@@H]1CN.Cl [1R,2S-MILNACIPRAN HYDROCHLORIDE] | 562 | > 30 | > 100 | > 100 |  | Not significant | 
36 | CC(C)OC(=O)[C@@]1(c2ccc(Cl)cc2)CC1CN.Cl (stereo not given in full) | 255 | 8 | 50 | 2 | 23 |  | 

From ChEMBL document CHEMBL1123671, “1-Aryl-2-(aminomethyl)cyclopropanecarboxylic acid derivatives. A new series of potential antidepressants” (J Med Chem, 1987)
